Experiments:
[1] = species on record: Mus musculus; test: %T/C value measured in antitumor activity using murine P388 leukemia cells; format: functional
How it was run: (§1)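 Mice inoculated ip with P388 leukemia cells or the adriamycin-resistant subline P388/ADM. Drug activity expressed as T/C (%), i.e. mean survival days of the treated group over those of the control group, followed for 60 days. T/C >130% taken as significant. Optimal dose reported in mg/kg per injection.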

[2] = species on record: Mus musculus; test: Compound evaluated for optimal dose per injection against murine P388 leukemia cells; format: functional; how it was run: as §1
[3] = target: Nucleic Acid; test: Relative affinity for DNA binding; format: nucleic-acid assay
[4] = species on record: Mus musculus; test: Compound evaluated for optimal dose per injection against murine sarcoma 180 cells; format: functional
How it was run: (§2)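 Sarcoma 180 cells inoculated sc in mice. Drugs tested for antitumor activity, with the optimal dose given in mg/kg per injection. Activity expressed as treated versus control (T/C) value, and T/C <50% taken as effective.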

[5] = species on record: Mus musculus; test: Compound evaluated for optimal dose per injection against adriamycin resistant murine cell line (P388/ADM cells); format: functional; how it was run: as §1
[6] = test system: Mus musculus; test: Compound evaluated for optimal dose (mg/kg) per injection against murine P388 leukemia cells; format: functional; how it was run: as §1
[7] = species on record: Mus musculus; test: %T/C value measured in antitumor activity using murine sarcoma 180 cells; format: functional; how it was run: as §2
[8] = species on record: Mus musculus; test: %T/C value measured in antitumor activity using murine P388/ADM cells.; format: functional; how it was run: as §1
[9] = species on record: Mus musculus; test: %T/C value measured in antitumor activity using murine sarcoma 180 tumor cells; format: functional; how it was run: as §2
[10] = species on record: Mus musculus; test: %T/C value measured in antitumor activity using murine P388/ADM cells; format: functional; how it was run: as §1

SMILES: NCCNCc1nn2c3ccccc3c(=O)c3c(NCCN)ccc1c32
- T/C [1]: 150%
- Optimal dose [2]: 38 mg/kg
- IC50 [3]: 130 nM

SMILES: COc1cccc2c1C(=O)c1c(O)c3c(c(O)c1C2=O)C[C@@](O)(C(=O)CO)C[C@@H]3O[C@H]1C[C@H](N)[C@H](O)[C@H](C)O1 [DOXORUBICIN]
- Optimal dose [4]: 7.5 mg/kg
- Optimal dose [5]: 7.5 mg/kg
- T/C [1]: >254%
- Optimal dose [6]: 7.5 mg/kg
- T/C [7]: 31%
- T/C [8]: 116%

SMILES: NCCCNc1ccc2c(CN3CCOCC3)nn3c4cccc(O)c4c(=O)c1c23
- Optimal dose [4]: 13 mg/kg
- Optimal dose [5]: 13 mg/kg
- T/C [1]: >278%
- Optimal dose [6]: 13 mg/kg
- T/C [7]: 33%
- IC50 [3]: 890 nM
- T/C [8]: 115%

SMILES: CN(C)CCNc1ccc2c(CN(CCO)CCO)nn3c4cccc(O)c4c(=O)c1c23
- Optimal dose [4]: 13 mg/kg
- Optimal dose [5]: 25 mg/kg
- T/C [1]: >286%
- Optimal dose [6]: 25 mg/kg
- T/C [9]: 42%
- IC50 [3]: 420 nM
- T/C [8]: 134%

SMILES: O=c1c2c(O)cccc2n2nc(CNCCO)c3ccc(NCCCO)c1c32
- Optimal dose [5]: 50 mg/kg
- T/C [1]: 152%
- Optimal dose [6]: 13 mg/kg
- IC50 [3]: 1050 nM
- T/C [10]: 123%

SMILES: NCCCNc1ccc2c(CNCCO)nn3c4cccc(O)c4c(=O)c1c23
- Optimal dose [4]: 6 mg/kg
- Optimal dose [5]: 6.3 mg/kg
- T/C [1]: >230%
- T/C [9]: 21%
- Optimal dose [2]: 13 mg/kg
- IC50 [3]: 130 nM
- T/C [10]: 156%

SMILES: NCCNc1ccc2c(CNCCO)nn3c4cccc(O)c4c(=O)c1c23
- Optimal dose [4]: 6.3 mg/kg
- Optimal dose [5]: 1.6 mg/kg
- T/C [1]: >222%
- T/C [7]: 6%
- Optimal dose [2]: 1.6 mg/kg
- IC50 [3]: 140 nM
- T/C [10]: 152%

SMILES: O=c1c2c(O)cccc2n2nc(CNCCO)c3ccc(NCCNCCO)c1c32
- Optimal dose [4]: 12 mg/kg
- Optimal dose [5]: 6.3 mg/kg
- T/C [1]: >208%
- Optimal dose [6]: 3.1 mg/kg
- T/C [9]: 5%
- IC50 [3]: 140 nM
- T/C [10]: 145%

SMILES: NCCCCNc1ccc2c(CNCCO)nn3c4cccc(O)c4c(=O)c1c23
- Optimal dose [5]: 50 mg/kg
- T/C [1]: 161%
- Optimal dose [2]: 25 mg/kg
- IC50 [3]: 190 nM
- T/C [10]: 112%

SMILES: NCCNc1ccc2c(CNCCCO)nn3c4cccc(O)c4c(=O)c1c23
- Optimal dose [5]: 3.1 mg/kg
- T/C [1]: >181%
- Optimal dose [6]: 3.1 mg/kg
- IC50 [3]: 140 nM
- T/C [10]: 146%

SMILES: NCCNCc1nn2c3cccc(O)c3c(=O)c3c(NCCN)ccc1c32
- Optimal dose [4]: 25 mg/kg
- Optimal dose [5]: 13 mg/kg
- T/C [1]: >254%
- T/C [9]: 12%
- Optimal dose [2]: 13 mg/kg
- IC50 [3]: 170 nM
- T/C [10]: 138%

SMILES: CN(C)CCNc1ccc2c(CNCCO)nn3c4cccc(O)c4c(=O)c1c23
- Optimal dose [4]: 3.1 mg/kg
- Optimal dose [5]: 3.1 mg/kg
- T/C [1]: >261%
- T/C [9]: 9%
- Optimal dose [2]: 6.3 mg/kg
- IC50 [3]: 180 nM
- T/C [10]: 144%

SMILES: COc1cccc2c1c(=O)c1c(NCCN(C)C)ccc3c(CNCCN(C)C)nn2c31
- IC50 [3]: 160 nM

SMILES: COc1cccc2c1c(=O)c1c(NCCN)ccc3c(CNCCN)nn2c31
- T/C [1]: 139%
- Optimal dose [6]: 25 mg/kg
- IC50 [3]: 180 nM

SMILES: CN(C)CCNCc1nn2c3cccc(O)c3c(=O)c3c(NCCN(C)C)ccc1c32
- IC50 [3]: 160 nM

SMILES: CN(C)CCNCc1nn2c3ccccc3c(=O)c3c(NCCN(C)C)ccc1c32
- IC50 [3]: 260 nM

SMILES: NCCNc1ccc2c(CNCCCCO)nn3c4cccc(O)c4c(=O)c1c23
- Optimal dose [5]: 6.3 mg/kg
- T/C [1]: 146%
- Optimal dose [6]: 3.1 mg/kg
- IC50 [3]: 170 nM
- T/C [10]: 126%

SMILES: CCNCc1nn2c3cccc(O)c3c(=O)c3c(NCCN(C)C)ccc1c32
- Optimal dose [5]: 3.1 mg/kg
- T/C [1]: 196%
- Optimal dose [2]: 3.1 mg/kg
- IC50 [3]: 110 nM
- T/C [10]: 126%
